Assay results reported in PubChem BioAssay.
Activity calls are given as the source filed them.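 Rule for the calls: active = GFP response above 150% of the DMSO control; inconclusive = Fewer than 70 cells counted for a yeast strain; inactive = the rest.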

Assay: yeast TOR pathway reporter LAP4-GFP change – cell-based, cherry picks, flow cytometry, mother/daughter gates, confirmation (AID 2271);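 note: ratio of sample to DMSO plate mean so 100% equals DMSO level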
Details: S. cerevisiae LAP4-GFP strain, 3 h, measured here: mother cell gate response, at 10 µM, stronger effect = higher value, 100 means same as DMSO control
Procedure, shortened: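 Test system: GFP-fusion yeast strain. Medium: synthetic complete (SC) yeast growth medium. Timing: 3 h treatment at 30 °C with rotation. Measured by: GFP by flow cytometry. Control set: positive rapamycin (400 ng/mL), negative DMSO.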

Compound | GFP response relative to DMSO [%]
Cc1ccc(S(=O)(=O)Nc2cc(Cl)c(O)c3ncccc23)cc1 | 126
CC1CCc2c(C(=O)NCc3cccnc3)csc2C1 (configuration not stated) | 113
CCNc1nc(-c2ccc(Cl)cc2)cs1 | 96.2
O=C(CSc1nc2ccsc2c(=O)n1CC1CCC(C(=O)O)CC1)c1ccc(F)cc1 (configuration not stated) | 91.1
CC(=O)Oc1ccc(N2C(=O)C3C4C=CC(CO)(O4)C3C2=O)cc1 (configuration not stated) | 120
Oc1c(C(Nc2cccc(C(F)(F)F)c2)c2ccncc2)ccc2cccnc12 (configuration not stated) | 136
COc1cc(C2CC(c3cccnc3)=NN2c2ccc(F)cc2)cc(OC)c1OC (configuration not stated) | 95.4
COc1ccc(C(=O)C2CCCN(C(=O)c3cccs3)C2)cc1F (configuration not stated) | 98.4
COC(=O)c1ccc(Cn2cc(/C=C\[N+](=O)[O-])c3ccccc32)o1 | 127
CC(C)(C)NC(=O)CN(C(=O)CCC(=O)Nc1nccs1)c1ccc(F)cc1 | 98.4
COc1ccccc1CNC(=O)CS(=O)Cc1nc(-c2ccc(OC)c(OC)c2)oc1C (configuration not stated) | 96.1
O=C(COC(=O)C1CCN(c2ccc(C(F)(F)F)cn2)CC1)Nc1cccc(F)c1 | 100
COc1ccc(CCNc2nc(-c3sc(C)nc3C)cs2)cc1OC | 105
O=C(Nc1c2c(nn1-c1ccccc1)CS(=O)C2)c1ccco1 (configuration not stated) | 95.4
Cc1ccsc1/C=N/Nc1ncc(Cl)cc1Cl | 189
O=C(Nc1ccc(S(=O)(=O)N2CCOCC2)cc1)c1ccc([N+](=O)[O-])cc1Cl | 94
Cc1ccc(-c2nc(NC(=O)c3nn(C)cc3[N+](=O)[O-])sc2C)cc1C | 99.5
CC(C)c1nnc(SCC(=O)N2CCc3ccccc32)n1C | 99.3
O=S(=O)(c1ccc(-c2ccccc2)cc1)N1CCOCC1 | 97.4
Cc1cc(O)c(C(=O)/C=C/c2cccc([N+](=O)[O-])c2)c(=O)o1 | 152
COc1ccccc1N=Nc1ccc(O)c2ncccc12 | 223
N=c1ccn(CC(=O)c2ccc(-c3ccccc3)cc2)cc1 | 99.5

Assay: TOR pathway reporter MEP2-GFP, retest of hits – S. cerevisiae, flow cytometry GFP, cherry picks, confirmation (AID 2272);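 note: ratio of well signal to plate DMSO mean so 100% equals DMSO level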
Details: S. cerevisiae MEP2-GFP strain, 3 h, at 10 µM, stronger effect = higher value

Compound | GFP response vs DMSO
COc1ccc(COC(=O)c2n[nH]c3ccccc23)cc1F | 102% (inactive)
CCCc1cc(N2CCN(c3ccccn3)CC2)n2nc(C)c(-c3ccccc3)c2n1 | 160% (inactive)
O=C1c2ccccc2C2=Nc3ccccc3SC(c3cccc(F)c3)C12 (configuration not stated) | 139% (inactive)
CCOC(=O)COc1c(Cl)cc(/C=C2\N=C(C)OC2=O)cc1OC | 104% (inactive)
Cc1nn2c(N3CCN(C(=O)c4ccco4)CC3)cc(C(C)(C)C)nc2c1-c1ccccc1 | 100% (inactive)
Cc1ccc(S(=O)(=O)N(CC(=O)NCc2ccncc2)Cc2ccccc2F)cc1 | 105% (inactive)
Cc1ccc(N2C(=O)C3C4C=CC(CNC(=S)Nc5ccc(F)cc5)(O4)C3C2=O)cc1 (configuration not stated) | 108% (inactive)
COc1ccc(CC(=O)Oc2ccccc2C)cc1 | 102% (inactive)
Cc1cc(C=C2C(=O)c3ccccc3C2=O)c(C)n1-c1cccc(C(=O)O)c1 | 101% (inactive)
CC(C)c1ccc2c(c1)C1(NN=C(c3ccccc3)S1)C(=O)N2 (configuration not stated) | 100% (inactive)
O=C(N/N=C\c1ccc(F)cc1)c1cc(OCC(F)(F)F)ccc1OCC(F)(F)F | 102% (inactive)
Cc1cc(NCCCN2CCOCC2)n2ncc(-c3ccccc3)c2n1 | 102% (inactive)
COc1cc(NC(C)=O)ccc1NC(=O)c1cc2ccccc2o1 | 100% (inactive)
COc1ccc(CCN2C(=O)c3cccc4cccc(c34)C2=O)cc1OC | 101% (inactive)
CN(O)/C=c1/ccc2c(n1)C(=O)C=CC=2 | 115% (inactive)
C/C(=N\NC(=O)c1ccc(Cl)c(Cl)c1)c1cccc(NC(=O)C(C)C)c1 | 99.5% (inactive)
Cc1ccc(-c2ccc(/C=N/NC(N)=S)o2)cc1 | 102% (inactive)
CC(C)(C)c1ccc(C(=O)N/N=C/c2cccc(Cl)c2)cc1 | 99.3% (inactive)
Cc1ccc(S(=O)(=O)Nc2cc(Cl)c(O)c3ncccc23)cc1 | 110% (inactive)
CC1CCc2c(C(=O)NCc3cccnc3)csc2C1 (configuration not stated) | 94.7% (inactive)

Compound | GFP response vs DMSO
CCNc1nc(-c2ccc(Cl)cc2)cs1 | 102% (inactive)
O=C(CSc1nc2ccsc2c(=O)n1CC1CCC(C(=O)O)CC1)c1ccc(F)cc1 (configuration not stated) | 100% (inactive)
CC(=O)Oc1ccc(N2C(=O)C3C4C=CC(CO)(O4)C3C2=O)cc1 (configuration not stated) | 107% (inactive)
Oc1c(C(Nc2cccc(C(F)(F)F)c2)c2ccncc2)ccc2cccnc12 (configuration not stated) | 112% (inactive)
COc1cc(C2CC(c3cccnc3)=NN2c2ccc(F)cc2)cc(OC)c1OC (configuration not stated) | 101% (inactive)
COc1ccc(C(=O)C2CCCN(C(=O)c3cccs3)C2)cc1F (configuration not stated) | 99% (inactive)
COC(=O)c1ccc(Cn2cc(/C=C\[N+](=O)[O-])c3ccccc32)o1 | 106% (inactive)
CC(C)(C)NC(=O)CN(C(=O)CCC(=O)Nc1nccs1)c1ccc(F)cc1 | 105% (inactive)
COc1ccccc1CNC(=O)CS(=O)Cc1nc(-c2ccc(OC)c(OC)c2)oc1C (configuration not stated) | 105% (inactive)
O=C(COC(=O)C1CCN(c2ccc(C(F)(F)F)cn2)CC1)Nc1cccc(F)c1 | 96.2% (inactive)
COc1ccc(CCNc2nc(-c3sc(C)nc3C)cs2)cc1OC | 102% (inactive)
O=C(Nc1c2c(nn1-c1ccccc1)CS(=O)C2)c1ccco1 (configuration not stated) | 99.3% (inactive)
Cc1ccsc1/C=N/Nc1ncc(Cl)cc1Cl | 109% (inactive)
O=C(Nc1ccc(S(=O)(=O)N2CCOCC2)cc1)c1ccc([N+](=O)[O-])cc1Cl | 102% (inactive)
Cc1ccc(-c2nc(NC(=O)c3nn(C)cc3[N+](=O)[O-])sc2C)cc1C | 97.5% (inactive)
CC(C)c1nnc(SCC(=O)N2CCc3ccccc32)n1C | 102% (inactive)
O=S(=O)(c1ccc(-c2ccccc2)cc1)N1CCOCC1 | 103% (inactive)
Cc1cc(O)c(C(=O)/C=C/c2cccc([N+](=O)[O-])c2)c(=O)o1 | 110% (inactive)
COc1ccccc1N=Nc1ccc(O)c2ncccc12 | 132% (inactive)
N=c1ccn(CC(=O)c2ccc(-c3ccccc3)cc2)cc1 | 104% (inactive)
